Laboratory results reported in ChEMBL document CHEMBL4823250, “Discovery of thalidomide-based PROTAC small molecules as the highly efficient SHP2 degraders” (Eur J Med Chem, 2021).
One block for each compound: values may come before it. Calls of active or inactive are those of the source. The rule behind the calls is not given here.

Experiments:
[1] = molecular target: T1, Protein cereblon/Tyrosine-protein phosphatase non-receptor type 11 (Homo sapiens, UniProt Q06124+Q96SW2); assay: Protac activity at SHP2/CRBN in human MV4-11 cells assessed as SHP2 degradation at 8 nM measured after 12 hrs by Western blot analysis relative to control; type: cell-based
How it was run: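 MV4-11 cells (IMDM, 10% FBS, 37 °C, 5% CO2) plated at 1.0×10^6 cells/well and exposed 12 h to 8 or 200 nM. Lysis in RIPA with protease inhibitors, then SDS-PAGE, nitrocellulose transfer and anti-human SHP2 immunoblot. SHP2 signal normalized to GAPDH and percent degradation quantified by densitometry. Reported as the average of two independent measurements.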
Target sequence in this assay (Q96SW2 whole entry partner, one chain of several): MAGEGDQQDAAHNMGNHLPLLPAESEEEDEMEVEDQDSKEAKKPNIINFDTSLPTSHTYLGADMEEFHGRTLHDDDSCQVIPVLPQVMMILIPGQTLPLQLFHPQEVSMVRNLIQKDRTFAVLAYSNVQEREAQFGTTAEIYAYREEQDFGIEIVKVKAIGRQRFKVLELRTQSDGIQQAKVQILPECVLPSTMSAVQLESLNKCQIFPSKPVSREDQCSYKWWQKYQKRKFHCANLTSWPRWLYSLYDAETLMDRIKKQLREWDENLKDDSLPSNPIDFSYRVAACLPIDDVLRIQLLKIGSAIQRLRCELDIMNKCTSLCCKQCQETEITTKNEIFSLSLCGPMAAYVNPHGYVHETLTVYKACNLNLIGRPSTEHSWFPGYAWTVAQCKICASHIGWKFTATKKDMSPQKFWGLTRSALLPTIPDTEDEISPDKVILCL

MV4-11 [2] = assay: Induction of apoptosis in human MV4-11 cells assessed as viable cells at 70 nM measured after 48 hrs by Annexin V/FITC-PI staining based flowcytometry assay (reference value: 91%); type: functional
MV4-11 [3] = assay: Induction of apoptosis in human MV4-11 cells assessed as viable cells at 200 nM measured after 48 hrs by Annexin V/FITC-PI staining based flowcytometry assay (reference value: 91%); type: functional
MV4-11 [4] = assay: Induction of apoptosis in human MV4-11 cells assessed as early apoptotic cells at 200 nM measured after 48 hrs by Annexin V/FITC-PI staining based flowcytometry assay (reference value: 2.99%); type: functional
MV4-11 [5] = assay: Induction of apoptosis in human MV4-11 cells assessed as late apoptotic cells at 600 nM measured after 48 hrs by Annexin V/FITC-PI staining based flowcytometry assay (reference value: 5.95%); type: functional
MV4-11 [6] = assay: Induction of apoptosis in human MV4-11 cells assessed as late apoptotic cells at 200 nM measured after 48 hrs by Annexin V/FITC-PI staining based flowcytometry assay (reference value: 5.95%); type: functional
MV4-11 [7] = assay: Induction of apoptosis in human MV4-11 cells assessed as early apoptotic cells at 70 nM measured after 48 hrs by Annexin V/FITC-PI staining based flowcytometry assay (reference value: 2.99%); type: functional
[8] = molecular target: T1, Protein cereblon/Tyrosine-protein phosphatase non-receptor type 11; assay: Protac activity at SHP2/CRBN in human MV4-11 cells assessed as decrease in SHP2 protein level measured after 12 hrs by Western blot analysis; type: cell-based; details: dose 8-500 nM
How it was run: (§1)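 MV4-11 cells, 1.0×10^6 cells/well, treated 12 h across a concentration series. Lysed in RIPA plus protease inhibitors, separated by SDS-PAGE onto nitrocellulose and immunoblotted for SHP2 with GAPDH as loading control. Band intensities normalized to GAPDH; DC50 derived from the quantified SHP2 levels.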
Target sequence in this assay (Q96SW2 whole entry partner, one chain of several): as above

MV4-11 [9] = assay: Cytotoxicity against CRBN knock out human MV4-11 cells assessed as cell viability measured after 72 hrs by MTS assay; type: cell-based; details: MV4-11, 72 h
How it was run: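 MV4;11 cells with CRBN knocked out, cultured in IMDM with 10% FBS, penicillin/streptomycin, 37 °C, 5% CO2. Seeded at 1.0–4.0 × 10^4 cells/well, rested 2 h, then given 0.01% DMSO or graded compound concentrations for 72 h. Viability by MTS/PMS over 2–4 h. IC50 from sigmoidal variable-slope fit; mean ± SEM of ≥3 assays in triplicate.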

[10] = molecular target: T1, Protein cereblon/Tyrosine-protein phosphatase non-receptor type 11; assay: Protac activity at SHP2/CRBN in human MV4-11 cells assessed as SHP2 degradation at 100 nM measured after 6 hrs by Western blot analysis relative to control; type: cell-based
Target sequence in this assay (Q96SW2 whole entry partner, one chain of several): as above

MV4-11 [11] = assay: Induction of apoptosis in human MV4-11 cells assessed as viable cells at 600 nM measured after 48 hrs by Annexin V/FITC-PI staining based flowcytometry assay (reference value: 91%); type: functional
MV4-11 [12] = assay: Induction of apoptosis in human MV4-11 cells assessed as necrotic cells at 200 nM measured after 48 hrs by Annexin V/FITC-PI staining based flowcytometry assay (reference value: 0.07%); type: functional
[13] = molecular target: T2, Tyrosine-protein phosphatase non-receptor type 11 (Homo sapiens) (UniProt Q06124); assay: Induction of SHP2 degradation in CRBN knock out human MV4-11 cells at 8 to 200 nM measured after 12 hrs by Western blot analysis; type: cell-based; details: dose 8-200 nM
T2 sequence (whole entry): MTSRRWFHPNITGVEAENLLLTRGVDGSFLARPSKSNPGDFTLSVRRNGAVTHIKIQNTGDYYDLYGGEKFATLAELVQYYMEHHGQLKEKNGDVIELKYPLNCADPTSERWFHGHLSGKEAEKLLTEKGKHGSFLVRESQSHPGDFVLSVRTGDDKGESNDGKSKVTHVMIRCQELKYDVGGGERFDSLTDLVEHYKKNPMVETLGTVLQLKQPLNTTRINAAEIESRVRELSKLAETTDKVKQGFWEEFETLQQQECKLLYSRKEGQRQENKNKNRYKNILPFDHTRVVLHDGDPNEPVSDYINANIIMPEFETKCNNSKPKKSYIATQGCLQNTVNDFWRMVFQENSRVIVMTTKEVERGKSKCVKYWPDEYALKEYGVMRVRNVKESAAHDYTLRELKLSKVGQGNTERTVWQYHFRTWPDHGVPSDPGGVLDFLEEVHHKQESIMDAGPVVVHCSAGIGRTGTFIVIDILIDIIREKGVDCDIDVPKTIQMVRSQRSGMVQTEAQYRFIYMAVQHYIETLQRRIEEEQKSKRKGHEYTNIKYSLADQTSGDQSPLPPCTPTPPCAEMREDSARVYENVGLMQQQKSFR

MV4-11 [14] = assay: Antiproliferative activity against human MV4-11 cells assessed as inhibition of cell proliferation measured after 72 hrs by MTS assay; type: functional, cell-based; details: MV4-11, 72 h
How it was run: (§2)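 MV4;11 (ATCC, STR-authenticated) in IMDM with 10% FBS, penicillin/streptomycin, 37 °C, 5% CO2. Seeded at 1.0–4.0 × 10^4 cells/well, rested 2 h, then exposed to 0.01% DMSO or graded compound concentrations for 72 h. MTS/PMS added for 2–4 h. IC50 from sigmoidal variable-slope nonlinear regression; mean ± SEM of at least three separate assays, each in triplicate.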

MV4-11 [15] = assay: Induction of apoptosis in human MV4-11 cells assessed as necrotic cells at 600 nM measured after 48 hrs by Annexin V/FITC-PI staining based flowcytometry assay (reference value: 0.07%); type: functional
MV4-11 [16] = assay: Induction of apoptosis in human MV4-11 cells assessed as late apoptotic cells at 70 nM measured after 48 hrs by Annexin V/FITC-PI staining based flowcytometry assay (reference value: 5.95%); type: functional
MV4-11 [17] = assay: Cytotoxicity against human MV4-11 cells assessed as cell viability measured after 72 hrs by MTS assay; type: functional, cell-based; details: MV4-11, 72 h; how it was run: as §2
[18] = molecular target: T1, Protein cereblon/Tyrosine-protein phosphatase non-receptor type 11; assay: Protac activity at SHP2/CRBN in human MV4-11 cells assessed as SHP2 degradation at 100 nM measured after 24 hrs by Western blot analysis relative to control; type: cell-based
Target sequence in this assay (Q96SW2 whole entry partner, one chain of several): as the sequence (Q96SW2 whole entry partner, one chain of several) above

[19] = molecular target: T1, Protein cereblon/Tyrosine-protein phosphatase non-receptor type 11; assay: Protac activity at SHP2/CRBN in human MV4-11 cells assessed as induction of SHP2 degradation measured after 12 hrs by Western blot analysis; type: cell-based; how it was run: as §1
MV4-11 [20] = assay: Induction of apoptosis in human MV4-11 cells assessed as early apoptotic cells at 600 nM measured after 48 hrs by Annexin V/FITC-PI staining based flowcytometry assay (reference value: 2.99%); type: functional
[21] = molecular target: T3, Tyrosine-protein phosphatase non-receptor type 11 (Homo sapiens, UniProt Q06124); assay: Inhibition of human SHP2 catalytic activity
T3 sequence (Q06124 whole entry): T2 sequence (whole entry)

MV4-11 [22] = assay: Induction of apoptosis in human MV4-11 cells assessed as necrotic cells at 70 nM measured after 48 hrs by Annexin V/FITC-PI staining based flowcytometry assay (reference value: 0.07%); type: functional
MV4-11 [23] = assay: Cell cycle arrest in human MV4-11 cells assessed as accumulation at G1 phase measured after 24 hrs by PI staining based flow cytometry assay; type: functional
How it was run: (§3)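 MV4-11 cells treated 24 h, then washed twice in cold PBS and fixed in ethanol overnight at 4 °C. Stained with propidium iodide plus RNase for 15 min at 37 °C. Cell-cycle distribution measured by flow cytometry.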

MV4-11 [24] = assay: Cell cycle arrest in human MV4-11 cells assessed as accumulation at G1 phase at 200 nM measured after 24 hrs by PI staining based flow cytometry assay; type: functional; how it was run: as §3
[25] = Homo sapiens, MV4-11, read-out: Activity

Compound: C[C@@H]1OCC2(CCN(c3cnc(Sc4cccc(NC(=O)CCC(=O)NCCOCCNc5ccc6c(c5)C(=O)N(C5CCC(=O)NC5=O)C6=O)c4Cl)c(N)n3)CC2)[C@@H]1N (some centres undefined)
Activity [1]: < 5%

Compound: C[C@@H]1OCC2(CCN(c3cnc(Sc4cccc(NC(=O)CCC(=O)NCCCOCCOCCOCCCNc5cccc6c5C(=O)N(C5CCC(=O)NC5=O)C6=O)c4Cl)c(N)n3)CC2)[C@@H]1N (some centres undefined)
viability at 0.07 µM (MV4-11 [2]; [25]): 87.5%
Activity [1]: 46%
viability at 0.2 µM (MV4-11 [3]; [25]): 81%
Activity (MV4-11 [4]): 7.23%
Activity (MV4-11 [5]): 14.3%
Activity (MV4-11 [6]): 11.3%
Activity (MV4-11 [7]): 4.76%
Activity [8]: Dose-Dependent Effect
IC50 (MV4-11 [9]): 2630 nM
Activity [10]: > 50%
viability at 0.6 µM (MV4-11 [11]; [25]): 76.9%
Activity (MV4-11 [12]): 0.39%
Activity [13]: inactive
IC50 (MV4-11 [14]): 207 nM
Activity (MV4-11 [15]): 0.907%
Activity (MV4-11 [16]): 8.01%
IC50 (MV4-11 [17]): 207 nM
Activity [18]: > 90%
DC50 [19]: 6.02 nM
Activity (MV4-11 [20]): 7.88%
IC50 [21]: 202 nM
Activity (MV4-11 [22]): 0.175%
Activity (MV4-11 [23]): Dose-Dependent Effect

Compound: C[C@@H]1OCC2(CCN(c3cnc(Sc4cccc(NC(=O)CCC(=O)NCCOCCOCCNc5cccc6c5C(=O)N(C5CCC(=O)NC5=O)C6=O)c4Cl)c(N)n3)CC2)[C@@H]1N (some centres undefined)
Activity [1]: 25%

Compound: C[C@@H]1OCC2(CCN(c3cnc(Sc4cccc(NC(=O)CCC(=O)NCCCCCCCCCCCCNc5cccc6c5C(=O)N(C5CCC(=O)NC5=O)C6=O)c4Cl)c(N)n3)CC2)[C@@H]1N (some centres undefined)
Activity [1]: 18%

Compound: C[C@@H]1OCC2(CCN(c3cnc(Sc4cccc(NC(=O)CCC(=O)NCCCCCCCCCCCCCNc5cccc6c5C(=O)N(C5CCC(=O)NC5=O)C6=O)c4Cl)c(N)n3)CC2)[C@@H]1N (some centres undefined)
Activity [1]: 8%

Compound: CC1(N)CCN(c2cnc(-c3cccc(Cl)c3Cl)c(N)n2)CC1
Activity (MV4-11 [2]): 94%
Activity (MV4-11 [3]): 88.5%
Activity (MV4-11 [4]): 4.68%
Activity (MV4-11 [5]): 7.74%
Activity (MV4-11 [6]): 6.43%
Activity (MV4-11 [7]): 3.98%
IC50 (MV4-11 [9]): 803 nM
Activity (MV4-11 [24]): Active
Activity (MV4-11 [11]): 86.5%
Activity (MV4-11 [12]): 0.099%
IC50 (MV4-11 [14]): 475 nM
Activity (MV4-11 [15]): 0.098%
Activity (MV4-11 [16]): 4.52%
IC50 (MV4-11 [17]): 572 nM
Activity (MV4-11 [20]): 5.08%
Activity (MV4-11 [22]): 0.078%

Compound: C[C@@H]1OCC2(CCN(c3cnc(Sc4cccc(NC(=O)CCC(=O)NCCOCCOCCOCCNc5cccc6c5C(=O)N(C5CCC(=O)NC5=O)C6=O)c4Cl)c(N)n3)CC2)[C@@H]1N (some centres undefined)
Activity [1]: 28%

Compound: C[C@@H]1OCC2(CCN(c3cnc(Sc4cccc(N)c4Cl)c(N)n3)CC2)[C@@H]1N
IC50 (MV4-11 [14]): 60 nM
IC50 [21]: 17 nM

More lines, now with the values ahead:

Activity [1]: 6%
Compound: C[C@@H]1OCC2(CCN(c3cnc(Sc4cccc(NC(=O)CCC(=O)NCCOCCNc5cccc6c5C(=O)N(C5CCC(=O)NC5=O)C6=O)c4Cl)c(N)n3)CC2)[C@@H]1N (some centres undefined)

Activity [1]: 23%
Compound: C[C@@H]1OCC2(CCN(c3cnc(Sc4cccc(NC(=O)CCC(=O)NCCCCCCCCCNc5cccc6c5C(=O)N(C5CCC(=O)NC5=O)C6=O)c4Cl)c(N)n3)CC2)[C@@H]1N (some centres undefined)

Activity [1]: < 5%
Compound: C[C@@H]1OCC2(CCN(c3cnc(Sc4cccc(NC(=O)CCC(=O)NCCOCCOCCOCCNc5ccc6c(c5)C(=O)N(C5CCC(=O)NC5=O)C6=O)c4Cl)c(N)n3)CC2)[C@@H]1N (some centres undefined)

Activity [1]: 42%
Compound: C[C@@H]1OCC2(CCN(c3cnc(Sc4cccc(NC(=O)CCC(=O)NCCCOCCOCCOCCCNc5ccc6c(c5)C(=O)N(C5CCC(=O)NC5=O)C6=O)c4Cl)c(N)n3)CC2)[C@@H]1N (some centres undefined)

Activity [1]: 22%
Compound: C[C@@H]1OCC2(CCN(c3cnc(Sc4cccc(NC(=O)CCC(=O)NCCCCCCCCNc5cccc6c5C(=O)N(C5CCC(=O)NC5=O)C6=O)c4Cl)c(N)n3)CC2)[C@@H]1N (some centres undefined)

Activity [1]: < 5%
Compound: C[C@@H]1OCC2(CCN(c3cnc(Sc4cccc(NC(=O)CCC(=O)NCCOCCOCCNc5ccc6c(c5)C(=O)N(C5CCC(=O)NC5=O)C6=O)c4Cl)c(N)n3)CC2)[C@@H]1N (some centres undefined)

Activity [1]: 0%
Compound: C[C@@H]1OCC2(CCN(c3cnc(Sc4cccc(NC(=O)CCC(=O)NCCCCCCCCCCNc5cccc6c5C(=O)N(C5CCC(=O)NC5=O)C6=O)c4Cl)c(N)n3)CC2)[C@@H]1N (some centres undefined)

Activity [1]: 26%
Compound: C[C@@H]1OCC2(CCN(c3cnc(Sc4cccc(NC(=O)CCC(=O)NCCCCCCCCCCCNc5cccc6c5C(=O)N(C5CCC(=O)NC5=O)C6=O)c4Cl)c(N)n3)CC2)[C@@H]1N (some centres undefined)
